Assay results as given in ChEMBL document CHEMBL1123449, “9,11-Epoxy-9-homo-14-oxaprosta-5-enoic acid derivatives. Novel inhibitors of fatty acid cyclooxygenase” (J Med Chem, 1986).

Experiments:
Homo sapiens [1] = species: Homo sapiens; assay: In vitro inhibition of arachidonic acid induced platelet aggregation of human platelet-rich plasma; format: functional; conditions: read-out: I50
Summary of the method: (§1)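 Aggregation of human platelet-rich plasma triggered with arachidonic acid at 800 μM. The method follows an earlier report, and the value is given as I50.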

Homo sapiens [2] = species: Homo sapiens; assay: In vitro ability to inhibit adenosine diphosphate induced platelet aggregation (ADPIPA) of human platelet-rich plasma (PRP), and I50 value was reported from single determination.; format: functional, organism-based; conditions: read-out: I50
Homo sapiens [3] = species: Homo sapiens; assay: In vitro ability to inhibit adenosine diphosphate induced platelet aggregation (ADPIPA) of human platelet-rich plasma (PRP); format: functional; conditions: read-out: I50
Homo sapiens [4] = species: Homo sapiens; assay: In vitro ability to inhibit arachidonic acid induced platelet aggregation (AAIPA) of human platelet-rich plasma (PRP); format: functional; summary of the method: as §1
Homo sapiens [5] = species: Homo sapiens; assay: In vitro ability to cause dose dependent inhibition of arachidonic acid (AA) conversion to PGE-2; format: functional; conditions: read-out: I50
Summary of the method: (§2)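 Compound incubated with platelet lysate at several concentrations. Read-out is inhibition of arachidonic acid conversion to TXA2, measured as TXB2 production, and to PGE2. The value is given as I50.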

Homo sapiens [6] = species: Homo sapiens; assay: In vitro ability to cause dose dependent inhibition of arachidonic acid (AA) conversion to thromboxane A2 (TXA2 ); format: functional; conditions: read-out: I50; summary of the method: as §2

IC50 (Homo sapiens [1]; Homo sapiens, Plasma) [µM] | SMILES | also measured
120 | CCCCCCCO[C@H]1C2CCC(O2)[C@@H]1C/C=C\CCCC(=O)O (stereo partly drawn) | 
105 | CCCCCOCCC1C2CCC(O2)C1C/C=C\CCCC(=O)O (stereo not drawn) | 
0.3 | CCCCC[C@H](O)/C=C/[C@H]1C2CCC(O2)[C@@H]1C/C=C\CCCC(=O)O (stereo partly drawn) | IC50 (Homo sapiens [2]): 1.6 µM
14 | CCCCCCOC(C)C1C2CCC(O2)C1CC=CCCCC(=O)O (stereo not drawn) | 

The next lines start with the compound.

SMILES | IC50 (Homo sapiens [1]; Homo sapiens, Plasma) [µM] | also measured
CCC/C=C\COCC1C2CCC(O2)C1C/C=C\CCCC(=O)O (stereo not drawn) | 3.3 | 
CCCCCCCO[C@@H]1C2CCC(O2)[C@@H]1C/C=C\CCCC(=O)O (stereo partly drawn) | 340 | 
CCC/C=C/COCC1C2CCC(O2)C1C/C=C\CCCC(=O)O (stereo not drawn) | 0.3 | 
COCC1C2CCC(O2)C1C/C=C\CCCC(=O)O (stereo not drawn) | 22 | 
CC/C=C/CCOCC1C2CCC(O2)C1C/C=C\CCCC(=O)O (stereo not drawn) | 0.5 | 
CCCCC[C@H](O)/C=C/[C@@H]1C2CCC(O2)[C@@H]1C/C=C\CCCC(=O)O (stereo partly drawn) |  | IC50 (Homo sapiens [3]): 300 µM
O=C(O)CCC/C=C\CC1C2CCC(O2)C1COCCCc1ccccc1 (stereo not drawn) | 26 | 
O=C(O)CCCCC1CC2C3CCC(O3)C2CO1 (stereo not drawn) | > 1000 | 
CCCC#CCOCC1C2CCC(O2)C1C/C=C\CCCC(=O)O (stereo not drawn) | 0.2 | 
O=C(O)CCC/C=C\CC1C2CCC(O2)C1COCC1CCCCC1 (stereo not drawn) | 165 | 
CCCCCCCCOCC1C2CCC(O2)C1C/C=C\CCCC(=O)O (stereo not drawn) | 32 | 
C=CCOCC1C2CCC(O2)C1C/C=C\CCCC(=O)O (stereo not drawn) | 6 | 
CCCCC(C)COCC1C2CCC(O2)C1C/C=C\CCCC(=O)O (stereo not drawn) | 7.4 | 
CCCC[C@@H](O)/C=C/C1C2CCC(O2)C1C/C=C\CCCC(=O)O (stereo partly drawn) |  | AC50 (Homo sapiens [4]): 2.5 µM
CCCCCCOCC1C2CCC(O2)C1CCCCCCC(=O)O (stereo not drawn) | 0.2 | 
CCCCCCOC[C@@H]1C2CCC(O2)[C@@H]1C/C=C\CCCC(=O)O (single isomer, unassigned; (-)) |  | IC50 (Homo sapiens [1]): 38.5 µM
CCCCCCOC[C@@H]1C2CCC(O2)[C@H]1C/C=C\CCCC(=O)O (stereo in doubt; 1) |  | IC50 (Homo sapiens [5]; Homo sapiens): 3.8 µM; IC50 (Homo sapiens [5]): 6.3 µM; IC50 (Homo sapiens [1]): 0.5 µM; IC50 (Homo sapiens [3]): > 1000 µM; IC50 (Homo sapiens [6]): 6.3 µM
CCCCCCOC[C@@H]1C2CCC(O2)[C@H]1C/C=C\CCCC(=O)O (stereo in doubt; 9) |  | IC50 (Homo sapiens [1]): 25 µM
CCCCCCOC[C@@H]1C2CCC(O2)[C@@H]1C/C=C\CCCC(=O)O (stereo in doubt; 10) |  | IC50 (Homo sapiens [1]): 10 µM
CCCCCCOC[C@@H]1C2CCC(O2)[C@H]1C/C=C\CCCC(=O)O (stereo in doubt; 11) |  | IC50 (Homo sapiens [1]): 18 µM
CCCCCC(C)OCC1C2CCC(O2)C1C/C=C\CCCC(=O)O (stereo in doubt; form 1) |  | IC50 (Homo sapiens [1]): 23 µM
CCCCCC(C)OCC1C2CCC(O2)C1C/C=C\CCCC(=O)O (stereo in doubt; form 2) |  | IC50 (Homo sapiens [1]): 3.2 µM
CC(=O)Oc1ccccc1C(=O)O [ASPIRIN] | 185 | 
COc1ccc2c(c1)c(CC(=O)O)c(C)n2C(=O)c1ccc(Cl)cc1 [INDOMETHACIN] | 4 | 
